B1: tRNA (parent)
chain: CUCUCGGUAGCCAAGUUGGUUUAAGGCGCAAGACUUUAAUUUAUCACUACGAAAUCUUGAGAUCGGGCGUUCGACUCGCCCCCGGGAGAUUUUUUCCUCGAGCAA

Fewer inactive variants are shown than the library holds. Some results are limits rather than exact numbers.

Variants of B1 are the subject of the data set. The experiment in a line: nonsense suppression (GFP-seq) (ratio to wild type); higher = more function; SUP4oc tRNA, yeast GFP reporter sort-seq. The gist of the method: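 Raffinose/galactose medium with 80 mg/L adenine was used to grow yeast carrying genome-integrated tRNA variants (~3% random-mutation library), RFP, and a galactose-driven GFP ochre reporter. Cells went into GFP/RFP bins, which were Illumina-sequenced, and variants with ≥100 reads and ≥30 cells were scored. Nonsense suppression (GFPSEQ) is the per-bin median GFP/RFP weighted by estimated cell share and expressed relative to the unmutated parent tRNA.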
As for CUCUCGGUAGCCAAGUUGGUUUAAGGCGCAAGACCUUAAUUUAUCACUACGAAAUCUUGAGAGCGGGCGUUCGACUCGCCCCCGGGAGAUUUUUUCCUCGAGCAA [U35C U63G], the nonsense suppression turned out to be 0.0352.

In the case of CUCUCGGUAGCCAAGUUGGUUUAAGGCGCAAGACUUUAAUUUAUCACUACGAACUCUUGAGAUUGGGCGUUCGACUCGCCCCCGGGAGAUUUUUUCCUCGAGCAA [A54C C64U], the nonsense suppression was 0.0402.

Consider CUCUCGGUAGCCAAGUUGGUUUAAGGCGCAAGACUUUAAUUUAUCACUACGAACUCUUGGGAUCGGGCGUUCGACUCGCCCCCGGGAGAUUUUUUCCUCGAGCAA [A54C A60G], for which the nonsense suppression came to 0.0773.

With CUCUCGGUAGCCAAGUUGGUUUAAGGCGCAAGACUUUAAUUUAUCACUACGAACUCUUGUGAUCGGGCGUUCGACUCGCCCCCGGGAGAUUUUUUCCUCGAGCAA [A54C A60U], the nonsense suppression is 1.09.

Consider CUCUCGGUAGCCAAGUUGGUUUAAGGCGCAAGACGUUAAUUUAUCACUACGAAAUCUUUGGAUCGGGCGUUCGACUCGCCCCCGGGAGAUUUUUUCCUCGAGCAA [U35G G59U A60G], for which the nonsense suppression was at most 0.026.

As for CUCUCGGUAGCCAAGUUGGUUUAAGGCGCAAGACGUUAAUUUAUCACUACGAAACCUUGACAUCGGGCGUUCUACUCGCCCCCGGGAGAUUUUUUCCUCGAGCAA [U35G U55C G61C G73U], the nonsense suppression is at most 0.026.

Consider CUCUCGGUAGCCAAGUUGGUUUAAGGCGCAAGACGUUAAUUUAUCACUACGAAAUCUUGAGAUCGGGGGUUCGACUCGCCCUCGGGAGAUUUUUUCCUCGAGCAA [U35G C68G C82U], for which the nonsense suppression was at most 0.026.

Regarding CUCUCGGUAGCCAAGUUGGUUUAAGGCGCAAGACUUUAAUUUAUCACUACGAACUCUUGAGAUCGGGCGUUCGACUCGCCUCCGGGAGAUUUUUUCCUCGAGCAA [A54C C81U], the nonsense suppression is 0.21.

On to CUCUCGGUAGCCAAGUUGGUUUAAGGCGCAAGACUUUAAUUUAUCACUACGAACUCUUGAGAUCGGGCGUUCGACUCGCUCCCGGGAGAUUUUUUCCUCGAGCAA [A54C C80U], for which the nonsense suppression was 0.194.

CUCUCGGUAGCCAAGUUGGUUUAAGGCGCAAGACUUUAAUUUAUCACUACGAACUCUUGAGAUCGGGCGUUCGACUCGCGCCCGGGAGAUUUUUUCCUCGAGCAA [A54C C80G]: the nonsense suppression turned out to be 0.0733.

For the variant CUCUCGGUAGCCAAGUUGGUUUAAGGCGCAAGACUUUAAUUUAUCACUACGAACUCUUGAGAUCGGGCGUUCGAUUCGCCCCCGGGAGAUUUUUUCCUCGAGCAA [A54C C75U], the nonsense suppression stood at 1.22.

Regarding CUCUCGGUAGCCAAGUUGGUUUAAGGCGCAAGACUUUAAUUUAUCACUACGAACUCUUGAGAUCGGGCGUUCGAGUCGCCCCCGGGAGAUUUUUUCCUCGAGCAA [A54C C75G], the nonsense suppression was 1.15.

On to CUCUCGGUAGCCAAGUUGGUUUAAGGCGCAAGACUUUAAUUUAUCACUACGAACUCUUGAGAUCGGGCGUUCGCCUCGCCCCCGGGAGAUUUUUUCCUCGAGCAA [A54C A74C], for which the nonsense suppression was at most 0.026.

As to CUCUCGGUAGCCAAGUUGGUUUAAGGCGCAAGACUUUAAUUUAUCACUACGAACUCUUGAGAUCGGGCGUUCGGCUCGCCCCCGGGAGAUUUUUUCCUCGAGCAA [A54C A74G], the nonsense suppression stood at 0.0575.

For CUCUCGGUAGCCAAGUUGGUUUAAGGCGCAAGACUUUAAUUUAUCACUACGAACUCUUGAGAUCGGUCGUUCGACUCGCCCCCGGGAGAUUUUUUCCUCGAGCAA [A54C G67U], the nonsense suppression is at most 0.026.

As to CUCUCGGUAGCCAAGUUGGUUUAAGGCGCAAGACGUUAAUUUAUCACUACGAAAUAUUGAUAACGGGCGUUCGACUCGCCCCCGGGAGAUUUUUUCCUCGAGCAA [U35G C56A G61U U63A], the nonsense suppression was at most 0.026.

CUCUCGGUAGCCAAGUUGGUUUAAGGCGCAAGACUUUAAUUUAUCACUACGAACUCUUGAGAUCGGGCGUUCGACUCGCCCCCGGGAGAUUUUUUCCUCGAGCAA [A54C]: the nonsense suppression came out at 1.16.

CUCUCGGUAGCCAAGUUGGUUUAAGGCGCAAGACUUUAAUUUAUCACUACGAACUCUUGAGAUCGGGGGUUCGACUCGCCCCCGGGAGAUUUUUUCCUCGAGCAA [A54C C68G]: the nonsense suppression was at most 0.026.

CUCUCGGUAGCCAAGUUGGUUUAAGGCGCAAGACCUUAAUUUAUCACUACGAAAUCUUGAGAUCGGGCGAUCGACUCGCCCCCGGGAGAUUUUUUCCUCGAGCAA [U35C U70A]: the nonsense suppression is at most 0.026.

CUCUCGGUAGCCAAGUUGGUUUAAGGCGCAAGACCUUAAUUUAUCACUACGAAAUCUUGAAAUCGGGCGUUCGACUCGCCCCCGGGAGAUUUUUUCCUCGAGCAA [U35C G61A]: the nonsense suppression was 0.0378.

For CUCUCGGUAGCCAAGUUGGUUUAAGGCGCAAGACUUUAAUUUAUCACUACGAACUCUUGAGAUCGGGCGUUCGACUCGCCCUCGGGAGAUUUUUUCCUCGAGCAA [A54C C82U], the nonsense suppression came out at 0.211.

Regarding CUCUCGGUAGCCAAGUUGGUUUAAGGCGCAAGACCUUAAUUUAUCACUACGAAAUCUUGAGAUCGGGCGUUCAACUCGCCCCCGGGAGAUUUUUUCCUCGAGCAA [U35C G73A], the nonsense suppression is at most 0.026.

For the variant CUCUCGGUAGCCAAGUUGGUUUAAGGCGCAAGACUUUAAUUUAUCACUACGAACUCUUGAGAUCUGGCGUUCGACUCGCCCCCGGGAGAUUUUUUCCUCGAGCAA [A54C G65U], the nonsense suppression came out at 0.0425.

As to CUCUCGGUAGCCAAGUUGGUUUAAGGCGCAAGACUUUAAUUUAUCACUACGAACUCUUGAAAUCGGGCGUUCGACUCGCCCCCGGGAGAUUUUUUCCUCGAGCAA [A54C G61A], the nonsense suppression was 0.334.

For the variant CUCUCGGUAGCCAAGUUGGUUUAAGGCGCAAGACUUUAAUUUAUCACUACGAACUCUUGACAUCGGGCGUUCGACUCGCCCCCGGGAGAUUUUUUCCUCGAGCAA [A54C G61C], the nonsense suppression worked out at 0.216.

As to CUCUCGGUAGCCAAGUUGGUUUAAGGCGCAAGACUUUAAUUUAUCACUACGAACUCUUGAGAUCGGGCGUUCGACUCGCCCCCGGGGGAUUUUUUCCUCGAGCAA [A54C A87G], the nonsense suppression amounted to 0.59.

As to CUCUCGGUAGCCAAGUUGGUUUAAGGCGCAAGACGUUAAUUUAUCACUACGAAAUCUUGAGAUCGGGCGUUCGACUCGCCCCCGUGAGAUUUUUUCCUCGAGCAA [U35G G85U], the nonsense suppression is at most 0.026.
